# “Also recorded” adds a separate entry of the source.
# Key:
# RET^C634Y = RET^C634Y (Homo sapiens, UniProt P07949, C634Y); experiment: RET C634Y tyrosine phosphorylation in NIH3T3 fibroblasts; assay type: cell-based
# RET^C634R = RET^C634R (Homo sapiens, UniProt P07949, C634R); experiment: Cell-based RET inhibition, oncogenic RET C634R; conditions: compared with predecessor compounds 1, 2 and 3a
# RET oncoproteins = experiment: Cell-based phosphorylation of all tested RET oncoproteins; conditions: 1.0 nM
# [1] = Pharmacokinetic properties; conditions: in vivo
# VEGFR2 [2] = target: T1, VEGFR2 (Homo sapiens, UniProt P35968); experiment: VEGFA-induced VEGFR2 phosphorylation in HUVEC cells; assay type: cell-based; conditions: 1.0 nM, endogenous level
# T1 sequence (P35968 20-1356): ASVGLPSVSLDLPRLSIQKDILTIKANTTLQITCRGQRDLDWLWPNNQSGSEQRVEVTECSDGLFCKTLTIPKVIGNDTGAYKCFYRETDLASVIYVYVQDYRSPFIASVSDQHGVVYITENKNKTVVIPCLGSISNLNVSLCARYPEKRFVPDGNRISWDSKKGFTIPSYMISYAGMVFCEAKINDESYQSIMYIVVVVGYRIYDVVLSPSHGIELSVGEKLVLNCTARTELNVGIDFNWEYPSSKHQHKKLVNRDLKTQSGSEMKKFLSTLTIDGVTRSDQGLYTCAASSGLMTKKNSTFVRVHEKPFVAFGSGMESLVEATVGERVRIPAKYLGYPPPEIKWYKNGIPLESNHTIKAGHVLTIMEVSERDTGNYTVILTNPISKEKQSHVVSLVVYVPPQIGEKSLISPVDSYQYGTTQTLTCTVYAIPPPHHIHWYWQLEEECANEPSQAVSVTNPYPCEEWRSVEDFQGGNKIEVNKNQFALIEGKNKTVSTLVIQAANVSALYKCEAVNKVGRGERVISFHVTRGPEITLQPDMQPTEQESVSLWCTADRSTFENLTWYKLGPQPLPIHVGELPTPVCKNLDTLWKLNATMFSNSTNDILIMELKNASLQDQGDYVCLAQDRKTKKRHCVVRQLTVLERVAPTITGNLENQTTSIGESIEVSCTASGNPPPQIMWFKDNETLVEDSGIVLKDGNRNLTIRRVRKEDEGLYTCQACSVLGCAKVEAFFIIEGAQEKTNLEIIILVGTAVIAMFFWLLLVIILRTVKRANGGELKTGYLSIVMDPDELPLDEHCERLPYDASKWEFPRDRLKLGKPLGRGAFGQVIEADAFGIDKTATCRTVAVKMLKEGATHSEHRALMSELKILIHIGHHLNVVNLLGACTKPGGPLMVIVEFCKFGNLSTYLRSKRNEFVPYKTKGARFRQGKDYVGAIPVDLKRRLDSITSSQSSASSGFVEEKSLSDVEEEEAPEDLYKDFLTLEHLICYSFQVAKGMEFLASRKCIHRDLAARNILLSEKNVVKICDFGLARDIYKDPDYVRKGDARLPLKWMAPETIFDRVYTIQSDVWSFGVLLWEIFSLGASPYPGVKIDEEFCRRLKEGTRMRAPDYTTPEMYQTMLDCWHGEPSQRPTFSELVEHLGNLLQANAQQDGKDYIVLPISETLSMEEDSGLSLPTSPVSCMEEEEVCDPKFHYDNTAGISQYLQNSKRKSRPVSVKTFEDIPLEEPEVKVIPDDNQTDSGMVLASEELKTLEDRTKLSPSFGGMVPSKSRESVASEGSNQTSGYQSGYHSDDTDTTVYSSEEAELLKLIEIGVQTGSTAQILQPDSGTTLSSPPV
# RET^V804M [3] = target: T2, RET^V804M (Homo sapiens, UniProt P07949, V804M); experiment: Cell-based RET inhibition, RET V804M
# T2 sequence (P07949 29-1114 V804M): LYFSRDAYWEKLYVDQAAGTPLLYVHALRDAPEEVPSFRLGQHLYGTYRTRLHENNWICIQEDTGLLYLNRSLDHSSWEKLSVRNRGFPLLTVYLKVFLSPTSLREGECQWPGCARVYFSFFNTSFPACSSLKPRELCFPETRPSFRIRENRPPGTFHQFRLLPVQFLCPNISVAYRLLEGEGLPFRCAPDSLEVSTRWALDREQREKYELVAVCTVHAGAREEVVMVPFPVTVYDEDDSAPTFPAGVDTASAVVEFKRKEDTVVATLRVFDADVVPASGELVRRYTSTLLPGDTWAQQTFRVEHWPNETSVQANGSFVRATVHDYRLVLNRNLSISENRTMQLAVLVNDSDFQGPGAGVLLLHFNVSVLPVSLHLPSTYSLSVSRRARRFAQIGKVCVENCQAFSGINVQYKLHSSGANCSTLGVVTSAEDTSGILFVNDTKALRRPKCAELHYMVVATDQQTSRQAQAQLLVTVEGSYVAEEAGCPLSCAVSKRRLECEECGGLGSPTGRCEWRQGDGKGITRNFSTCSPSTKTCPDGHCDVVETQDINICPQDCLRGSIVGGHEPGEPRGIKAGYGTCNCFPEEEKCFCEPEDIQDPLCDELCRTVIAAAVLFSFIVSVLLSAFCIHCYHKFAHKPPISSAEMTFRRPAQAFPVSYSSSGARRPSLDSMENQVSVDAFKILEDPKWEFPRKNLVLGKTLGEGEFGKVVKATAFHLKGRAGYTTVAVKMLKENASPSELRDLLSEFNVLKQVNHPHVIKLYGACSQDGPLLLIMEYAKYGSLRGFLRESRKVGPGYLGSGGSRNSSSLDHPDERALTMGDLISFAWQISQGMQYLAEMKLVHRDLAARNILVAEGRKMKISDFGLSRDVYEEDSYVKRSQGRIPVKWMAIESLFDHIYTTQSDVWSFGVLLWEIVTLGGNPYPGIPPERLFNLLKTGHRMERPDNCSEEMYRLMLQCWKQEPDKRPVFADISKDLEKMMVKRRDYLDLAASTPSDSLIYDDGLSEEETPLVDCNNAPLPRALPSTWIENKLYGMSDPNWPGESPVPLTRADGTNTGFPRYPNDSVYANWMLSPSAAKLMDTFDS
# NIH3T3 RET^C634Y tumors = experiment: Tumors induced by NIH3T3 RET C634Y cells in nu/nu mice; assay type: in vivo
# Outline: (§1)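 Immunodeficient nu/nu mice were injected with NIH3T3 fibroblasts transformed by RET C634Y or by HRas G12V (Ras control). Before tumors appeared, mice received test compound orally at 1.0, 3.0 or 10.0 mg/kg/day or were left untreated. Tumor formation was scored. Tumor tissue was analysed for RET and VEGFR2 phosphorylation and for MAPK and mTOR signaling.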
# parental NIH3T3 cells = experiment: Growth of parental NIH3T3 cells; assay type: cell-based; conditions: up to 100.0 nM
# VEGFR2 [4] = target: T1, VEGFR2; experiment: VEGFA-induced VEGFR2 phosphorylation in transfected HEK293 cells; assay type: cell-based; conditions: 1.0 nM
# RET^M918T = RET^M918T (Homo sapiens, UniProt P07949, M918T); experiment: Cell-based RET inhibition, oncogenic RET M918T
# RET^M918T, sequence (P07949 29-1114 M918T): as the sequence (P07949 29-1114 V804M) above, with M776V, M890T counted along it
# RET^V804L = RET^V804L (Homo sapiens, UniProt P07949, V804L); experiment: Cell-based RET inhibition, RET V804L
# RET^V804L, sequence (P07949 29-1114 V804L): as the sequence (P07949 29-1114 V804M) above, with M776L counted along it
# NIH3T3 HRas^G12V tumors = experiment: Tumors induced by NIH3T3 HRas G12V cells in nu/nu mice; assay type: in vivo
# Outline: as §1
# NIH3T3 RET^C634Y cells = experiment: In vitro cell proliferation of NIH3T3 RET C634Y; assay type: cell-based; conditions: read-out: IC50, cell proliferation
# VEGFR2 [5] = target: T1, VEGFR2; experiment: VEGFR2 kinase microfluidics separation based assay; assay type: biochemical; conditions: read-out: IC50, VEGFR2; [ATP] = 190 μM
# RET = RET (Homo sapiens, UniProt P07949); experiment: RET kinase microfluidics separation based assay; assay type: biochemical; conditions: read-out: IC50, RET; [ATP] = 190 μM; means of at least three experiments
# RET, sequence (P07949 29-1114): as the sequence (P07949 29-1114 V804M) above, with M776V counted along it
# Outline: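 Recombinant RET activity measured by a microfluidic separation-based kinase assay at [ATP] 190 µM. IC50 values are means of at least three independent experiments.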
# RET^V804M [6] = target: T2, RET^V804M; experiment: RET V804M kinase microfluidics separation based assay; assay type: biochemical; conditions: read-out: IC50, RET^V804M; [ATP] = 190 μM
# [7] = One-week tolerability in mice; assay type: in vivo; conditions: increased linearly with dose, doses up to 100.0 mg/kg
# RET^V804M [8] = target: T2, RET^V804M; conditions: cited from earlier work
# RET^C634Y, sequence (P07949 29-1114 C634Y): as the sequence (P07949 29-1114 V804M) above, with C606Y, M776V counted along it
# RET^C634R, sequence (P07949 29-1114 C634R): as the sequence (P07949 29-1114 V804M) above, with C606R, M776V counted along it
smiles,measurement,setting,value
Cn1cc(-c2ccc3c(c2)ncn3-c2ccc(CC(=O)Nc3cc(C(C)(C)C)on3)cc2)cn1 [Pz-1],RET^C634Y tyrosine phosphorylation,RET^C634Y,efficient inhibition
same,RET inhibitory activity towards oncogenic RET^C634R,RET^C634R,increased RET inhibitory activity
same,Phosphorylation of RET oncoproteins / clinically relevant RET mutants,RET oncoproteins,strongly inhibited
same,Pharmacokinetic properties,[1],highly favorable
same,VEGFA-induced VEGFR2 phosphorylation,VEGFR2 [2],inhibiting VEGFA-induced VEGFR2 phosphorylation
same,Activity against RET^V804M,RET^V804M [3],highly effective
same,Formation of RET-driven tumors,NIH3T3 RET^C634Y tumors; 1.0 mg/kg/day per os,completely blocked; also recorded: abrogated formation of tumors
same,RET phosphorylation in tumor tissue,NIH3T3 RET^C634Y tumors; 1.0 mg/kg/day per os,blocked phosphorylation
same,VEGFR2 phosphorylation in tumors,"NIH3T3 RET^C634Y tumors; RET driven tumors, 1.0 mg/kg",inhibited VEGFR2 phosphorylation; also recorded: blocked phosphorylation
same,MAPK and mTOR mitogenic signaling cascades in tumors,NIH3T3 RET^C634Y tumors; RET-driven tumors,able to inhibit
same,Formation of tumors induced by RET^C634Y,"NIH3T3 RET^C634Y tumors; nu/nu mice, PO 1.0, 3.0 or 10.0 mg/kg/day",completely prevented formation of tumors
same,Growth inhibition,parental NIH3T3 cells,did not exert detectable growth inhibition
same,VEGFA-induced VEGFR2 phosphorylation,VEGFR2 [4],inhibiting VEGFA-induced VEGFR2 phosphorylation
same,Activity against RET^M918T,RET^M918T,highly effective
same,Activity against RET^V804L,RET^V804L,highly effective
same,VEGFR2 phosphorylation in tumors,"NIH3T3 HRas^G12V tumors; Ras driven tumors, 1.0 mg/kg",inhibited VEGFR2 phosphorylation
same,MAPK signaling in tumors,"NIH3T3 HRas^G12V tumors; Ras tumors, 10.0 mg/kg",no effect
same,IC50,NIH3T3 RET^C634Y cells,0.5 nM
same,IC50,VEGFR2 [5],< 1 nM
same,IC50,RET,< 1 nM
same,IC50,RET^V804M [6],< 1 nM
same,Alanine transaminase (ALT),[7],remaining within a normal range
COc1cc2nccc(Oc3ccc(NC(=O)C4(C(=O)Nc5ccc(F)cc5)CC4)cc3)c2cc1OC [cabozantinib],Response of RET^V804M to the drug,RET^V804M [8],refractory

# From PMC4535927 (Angewandte Chemie (International ed. in English), 2015)
